In ChEMBL document CHEMBL1123063, “Mechanism-based inactivation of N-arylhydroxamic acid N,O-acyltransferase by 7-substituted-N-hydroxy-2-acetamidofluorenes” (J Med Chem, 1985):

Experiments:
[1] = Apparent dissociation (binding) rate constant was evaluated; assay type: ADME
Procedure, shortened: (§1)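 Partially purified hamster hepatic AHAT was preincubated at 37 °C in pyrophosphate buffer pH 7, 1 mM DTT, KCl, with five inactivator concentrations (0.005–1.0 mM final) for five preincubation periods (1–15 min). Remaining AAB transacetylation activity was then assayed. kobsd came from semilog plots of percent remaining activity vs. time. k_i and K_D came from double-reciprocal plots of kobsd vs. concentration. Three experiments, each in triplicate.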

Hamster = assay: Activity measured as 4-aminoazobenzene (AAB) transacetylation rate with partially purified hamster hepatic enzyme; assay type: ADME; details: cricetinae, in vitro
Procedure, shortened: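 Hamster liver (male golden Syrian) 105000g supernatant, ammonium sulfate-fractionated (two- to three-fold), in 0.05 M sodium pyrophosphate pH 7, 1 mM DTT with KCl. 2-min 37 °C equilibration, then hydroxamic acid plus AAB added. Final: 1.0 mM donor, 0.15 mM AAB, 1.0 mg/mL protein, 2.0 min (exceptions: 0.5–0.6 mM donor, 3.5 min). TCA/EtOH stop, A497. Mean ± SE, N = 15–30.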

[2] = Ratio of apparent inactivation rate constant to apparent dissociation (binding) rate constant was determined
[3] = Apparent inactivation rate constant was evaluated; procedure, shortened: as §1
Cricetinae gen. sp. [4] = assay: Percent protection from inactivation of AHAT was determined using glutathione; assay type: functional, Cricetulus griseus; set-up: concentration or dose not given beside the values
Procedure, shortened: (§2)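 Run as in the inactivation kinetics: hamster hepatic AHAT was preincubated at 37 °C with a saturating inactivator concentration for 2–20 min (to maximal inactivation). Nucleophile was present at 10 mM (L-cysteine, L-methionine, glutathione, guanosine phosphate) or tRNA at 1 mg/mL. Remaining AAB transacetylation activity was then measured. Protection = percent remaining activity with minus without nucleophile. Mean ± SE of three experiments.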

Cricetinae gen. sp. [5] = assay: Percent protection from inactivation of AHAT was determined using L-methionine; assay type: functional, Cricetulus griseus; set-up: concentration or dose not given beside the values; procedure, shortened: as §2
Cricetinae gen. sp. [6] = assay: Percent protection from inactivation of AHAT was determined using t-RNA; assay type: functional, Cricetulus griseus; set-up: concentration or dose not given beside the values; procedure, shortened: as §2
Cricetinae gen. sp. [7] = assay: Percent protection from inactivation of AHAT was determined using guanosine phosphate; assay type: functional, Cricetulus griseus; set-up: concentration or dose not given beside the values; procedure, shortened: as §2
Cricetinae gen. sp. [8] = assay: Percent protection from inactivation of AHAT was determined using L-cysteine; assay type: functional, Cricetulus griseus; set-up: concentration or dose not given beside the values; procedure, shortened: as §2
[9] = tested on: N-arylhydroxamic acid N,O-acyltransferase (Mesocricetus auratus); assay: Percent protection from inactivation of AHAT was determined using glutathione
[10] = tested on: N-arylhydroxamic acid N,O-acyltransferase (Mesocricetus auratus); assay: Percent protection from inactivation of AHAT was determined using t-RNA
[11] = tested on: N-arylhydroxamic acid N,O-acyltransferase (Mesocricetus auratus); assay: Percent protection from inactivation of AHAT was determined using guanosine phosphate
[12] = tested on: N-arylhydroxamic acid N,O-acyltransferase (Mesocricetus auratus); assay: Percent protection from inactivation of AHAT was determined using L-methionine
[13] = tested on: N-arylhydroxamic acid N,O-acyltransferase (Mesocricetus auratus); assay: Percent protection from inactivation of AHAT was determined using L-cysteine

Structure (SMILES) | Kd [1] | Rate (Hamster) | kinact/KI [2] | kinact [3] | Protection (Cricetinae gen. sp. [4]) | Protection (Cricetinae gen. sp. [5]) | Protection (Cricetinae gen. sp. [6]) | Protection (Cricetinae gen. sp. [7]) | Protection (Cricetinae gen. sp. [8]) | Protection [9] | Protection [10] | Protection [11] | Protection [12] | Protection [13]
COc1ccc2c(c1)Cc1cc(N(O)C(C)=O)ccc1-2 | 35.1 µM | 10.9 nmol/mg/min | 1770 M⁻¹ s⁻¹ | 3.73 min⁻¹ | 46.1% | 28.3% | 32.2% | 54.9% | 47.6% | – | – | – | – | –
CC(=O)c1ccc2c(c1)Cc1cc(N(O)C(C)=O)ccc1-2 | 0.4 µM | 13.7 nmol/mg/min | 10400 M⁻¹ s⁻¹ | 0.25 min⁻¹ | 26.3% | 0.3% | 8.3% | 1.4% | 32.4% | – | – | – | – | –
CC(=O)N(O)c1ccc2c(c1)Cc1cc(F)ccc1-2 | 129 µM | 26.8 nmol/mg/min | 334 M⁻¹ s⁻¹ | 2.59 min⁻¹ | 55.2% | 38.2% | 17.6% | 58.4% | 54.5% | – | – | – | – | –
CCOc1ccc2c(c1)Cc1cc(N(O)C(C)=O)ccc1-2 | 3.8 µM | 9.6 nmol/mg/min | 2940 M⁻¹ s⁻¹ | 0.67 min⁻¹ | – | – | – | – | – | 39.4% | 19.2% | 21.3% | 43.3% | 34.2%
CC(=O)N(O)c1ccc2c(c1)Cc1ccccc1-2 | 88.8 µM | 20.9 nmol/mg/min | 360 M⁻¹ s⁻¹ | 1.95 min⁻¹ | 15.7% | 23.1% | 1.9% | 34.9% | 39.1% | – | – | – | – | –
CCCCOc1ccc2c(c1)Cc1cc(N(O)C(C)=O)ccc1-2 | 5.7 µM | 4.6 nmol/mg/min | 1690 M⁻¹ s⁻¹ | 0.58 min⁻¹ | 6% | 8.1% | 18% | 18.9% | 9.3% | – | – | – | – | –

More lines, in order of falling Kd [1], values ahead:

Kd [1] | Rate (Hamster) | kinact/KI [2] | kinact [3] | Structure (SMILES) | Protection (Cricetinae gen. sp. [4]) | Protection (Cricetinae gen. sp. [5]) | Protection (Cricetinae gen. sp. [6]) | Protection (Cricetinae gen. sp. [7]) | Protection (Cricetinae gen. sp. [8]) | Protection [9] | Protection [10] | Protection [11] | Protection [12] | Protection [13]
48.8 µM | 20.1 nmol/mg/min | 258 M⁻¹ s⁻¹ | 0.76 min⁻¹ | CC(=O)N(O)c1ccc2c(c1)Cc1cc(Cl)ccc1-2 | – | – | – | – | – | – | – | – | – | –
40 µM | 16.5 nmol/mg/min | 37.5 M⁻¹ s⁻¹ | 0.09 min⁻¹ | CC(=O)N(O)c1ccc2c(c1)Cc1cc(C#N)ccc1-2 | 30.5% | 8% | 2.9% | 5.9% | 35.9% | – | – | – | – | –
5.9 µM | 20.5 nmol/mg/min | 620 M⁻¹ s⁻¹ | 0.22 min⁻¹ | CC(=O)N(O)c1ccc2c(c1)Cc1cc(Br)ccc1-2 | 34.7% | 6.6% | 0% | 26.9% | 31.1% | – | – | – | – | –
0.4 µM | 5.3 nmol/mg/min | 2900 M⁻¹ s⁻¹ | 0.07 min⁻¹ | CC(=O)N(O)c1ccc2c(c1)Cc1cc(I)ccc1-2 | – | – | – | – | – | – | – | – | – | –
